S100A4 inh HTS: S100A4-myosin IIA interaction inhibition. S100A4/TAMRA-MyoIIA peptide fluorescence polarization. inhibition, % at 10.7 µM. hit rate 0.14% among 360,000. AID 652163;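 active means mean inhibition of at least 70% across replicates, with every replicate also reaching that level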
Target sequence (P26447 whole entry, looked up): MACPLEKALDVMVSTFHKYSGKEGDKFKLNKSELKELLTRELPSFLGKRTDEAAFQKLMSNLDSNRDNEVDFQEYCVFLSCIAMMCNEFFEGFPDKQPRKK
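Assay system: human S100A4 monomer with TAMRA-labelled myosin IIA peptide / Buffer or medium: Calcium-containing HEPES buffer, pH 7.2 / Reagent: TAMRA-labelled myosin IIA heavy-chain peptide probe, 5 nM / Compound: one dose per compound / Timing: polarization read 5 min after assay mix addition, stable 5–60 min / Benchmarks: neutral control DMSO, positive control TFP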
miR122 inh: inhibitors of miR-122 in Huh7 cells | hit rate 0.3% among 340,000 | activation (reporter increase), % at 12.5 µM | AID 602342 | Huh7 miR-122 Renilla luciferase sensor, 48 h; neutral wells = 0, positive control = 100;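 active means mean replicate activation score at least 90 and every replicate individually at or above 90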;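 further: higher luciferase means less miR-122 activity so hits act as miR-122 inhibitors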
E-sel inducer: induces E-selectin expression in human endothelial cells; P16581; HUVEC E-selectin immunofluorescence imaging; normalized: neutral wells 0, TNF-alpha wells 100; activation, % at 7.58 µM; hit rate 0.37% among 260,000;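 active means mean E-selectin-positive cell signal at least 10% of the positive control, reached in at least 60% of replicates, without over 20% cell loss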
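Test system: HUVEC | Signal: Immunofluorescence imaging | Read-out: Percent E-selectin-positive cells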
SIRT5 block: blocks human SIRT5 desuccinylation of peptide. Q9NXA8. Purified SirT5, succinyl-peptide AMC, trypsin-coupled fluorescence. inhibition, % at 15 µM. hit rate 1.1% among 330,000; in the data active means inhibition above about 15%
Target sequence (Q9NXA8 whole entry, looked up): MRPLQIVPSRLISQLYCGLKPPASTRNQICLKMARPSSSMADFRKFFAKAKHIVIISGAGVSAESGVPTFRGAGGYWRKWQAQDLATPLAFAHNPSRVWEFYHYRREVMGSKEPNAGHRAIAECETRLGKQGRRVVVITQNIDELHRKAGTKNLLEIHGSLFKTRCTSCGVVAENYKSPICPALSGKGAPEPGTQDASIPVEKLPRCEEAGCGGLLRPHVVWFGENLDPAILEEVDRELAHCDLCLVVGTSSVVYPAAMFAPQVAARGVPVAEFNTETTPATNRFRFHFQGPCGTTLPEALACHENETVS
FGF22 binding-1: binders of recombinant human FGF22 by thermal shift | SYPRO orange fluorescence; percent of sucrose octasulfate shift, DMSO zero | activity (Tm shift, normalised), % at 9.99 µM | hit rate 1.5% among 340,000 | AID 651658;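 active means mean Tm shift, scaled 0 neutral to 100 positive control, at about 1.3% or above, every replicate too, limit read from the data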
Target sequence (Q9HCT0 whole entry, looked up): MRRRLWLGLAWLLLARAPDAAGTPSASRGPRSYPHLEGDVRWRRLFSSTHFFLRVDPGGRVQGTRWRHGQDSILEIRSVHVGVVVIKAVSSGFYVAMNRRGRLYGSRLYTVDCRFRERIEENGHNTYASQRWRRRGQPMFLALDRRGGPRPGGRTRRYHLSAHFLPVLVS
FGF22 binding-2: binders of human FGF22 by thermal shift | shares compounds with FGF22 binding-1 | recombinant FGF22 thermal shift, SYPRO orange fluorescence | thermal shift activity, °C (ΔTm) at 38 µM | hit rate 2% among 1,000;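 active means fitted rise in melting shift crosses a set limit at or below the top valid dose tested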
SYPRO no-protein: shows thermal shift signal without protein, FGF22 counter-screen. shares compounds with FGF22 binding-1. compound-only SYPRO orange thermal shift counter-screen, no protein. AC50, µM (highest dose often 38 µM). hit rate 2% among 1,000. AID 743019;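 active means rising signal whose fitted curve reaches the 0.54 level within the top valid dose, showing a melting point, actives reach about 13 µM in these data; inactive means the rest, including activity in the opposite direction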; further: value is where the raw curve crosses a fixed level and not half-maximal
Of the large screens only hits and unclear results are named; the others gave an inactive call (follow-up assays come after a bar, where shown). Hits are enriched below; roughly 2.5% of the tested compounds scored in any of these assays.

COc1ccccc1-c1ccc2c(c1)O[C@@H](CN(C)C)[C@@H](C)CN([C@H](C)CO)S2(=O)=O	none
CC(=O)Nc1ccc(C(=O)N/N=C/c2cc(Br)cc(Br)c2O)cc1	FGF22 binding-1 2.8 | FGF22 binding-2 inactive | SYPRO no-protein inactive
CCOc1cc(C=NNC(=O)c2cccc(S(=O)(=O)N3CCCC3)c2)ccc1O	FGF22 binding-1 2.4 | FGF22 binding-2 inactive | SYPRO no-protein inactive
C[C@@H]1CN([C@@H](C)CO)C(=O)c2cc(NC(=O)Cn3cnnn3)ccc2O[C@@H]1CN(C)CC1CCCCC1	none
COc1ccc(OCC(O)CNC(=O)c2ccc(C)cc2)cc1 (centres undefined)	none (no result: miR122 inh, E-sel inducer, SIRT5 block)
CC(C)(C)[S@@](=O)N1Cc2cc(C(=O)NCc3ccccc3F)nc(-c3cccc(-c4ccncc4)c3)c2[C@H]1CCO	FGF22 binding-1 1.9 (no result: miR122 inh) | FGF22 binding-2 inactive | SYPRO no-protein inactive
COc1nsnc1NS(=O)(=O)c1ccc(NC(=S)NC(=O)c2cccnc2)cc1	FGF22 binding-1 1.6 (no result: E-sel inducer) | FGF22 binding-2 inactive | SYPRO no-protein inactive
O=C(N/N=C\c1c[nH]c2ccccc12)c1ccc(O)cc1	FGF22 binding-1 6.7 (no result: E-sel inducer) | SYPRO no-protein inactive
CN1c2ccc(-c3ccc(F)cc3)cc2[C@@H]2[C@@H](CCN2C(=O)c2ccncc2)[C@H]1CO	none
CCN(CC)S(=O)(=O)c1ccc(N/N=C(\C)c2ccc(OC)cc2O)nc1	FGF22 binding-1 1.4 | FGF22 binding-2 inactive | SYPRO no-protein inactive
CC=Cc1ccc2n(c1=O)C[C@H]1[C@H](CO)[C@@H](C(=O)NCC3CC3)[C@@H]2N1Cc1ccccc1 (mixture of isomers)	none
CCCNC(=O)N1CC2(CN(S(=O)(=O)c3ccccc3)C2)c2c(n(C)c3cc(OC)ccc23)[C@H]1CO	none (no result: miR122 inh)
COC(=O)c1cc(OC)c(OC)cc1NC(=O)c1ccccc1C	FGF22 binding-1 8.5 (no result: E-sel inducer) | FGF22 binding-2 inactive | SYPRO no-protein inactive
COCC(=O)Nc1ccc2c(c1)OC[C@H](C)N(Cc1ccccc1OC)C[C@H](C)[C@@H](OC)CN(C)C2=O	none (no result: miR122 inh)
C=CCOc1ccc2c(c1)C(=NO)c1cc(OCC=C)ccc1-2	FGF22 binding-1 13.7 (no result: E-sel inducer) | FGF22 binding-2 inactive | SYPRO no-protein inactive
O=[N+]([O-])c1ccc2nc(-c3ccccc3)[nH]c2c1	FGF22 binding-1 1.7 | FGF22 binding-2 inactive | SYPRO no-protein inactive
COc1cc(C=C2NC(=O)NC2=O)ccc1O	none (no result: SIRT5 block)
C[C@@H]1CN([C@@H](C)CO)C(=O)c2cc(NC(=O)Nc3cccc4ccccc34)ccc2O[C@H]1CN(C)Cc1ccncc1	none
CS(=O)(=O)N1CC2(C1)[C@@H](c1ccccc1)[C@@H](CO)N2Cc1ccc(F)cc1	FGF22 binding-1 1.9 (no result: miR122 inh) | FGF22 binding-2 inactive | SYPRO no-protein inactive
C[C@H](CO)N1C[C@H](C)[C@H](CN(C)C(=O)Nc2ccc(C(F)(F)F)cc2)Oc2cc(-c3ccncc3)ccc2S1(=O)=O	FGF22 binding-1 1.4 | FGF22 binding-2 inactive | SYPRO no-protein inactive
CC1C=NC(S(=O)(=O)N2CC[C@@H]3[C@@H](CO)N(C)c4ccc(-c5ccc(F)cc5)cc4[C@@H]32)=N1 (some centres undefined)	FGF22 binding-1 2.0 (no result: S100A4 inh HTS, SIRT5 block) | SYPRO no-protein inactive
CCN1CCc2c(sc(NC(=O)c3ccc(S(=O)(=O)N(CC)c4ccccc4)cc3)c2C(N)=O)C1	FGF22 binding-1 28.3 | FGF22 binding-2 inactive | SYPRO no-protein inactive
CC(=O)NC[C@H]1[C@H](c2ccc(-c3ccccc3F)cc2)[C@@H](CO)N1C(=O)C1CC1	none
COc1ccc(NC(=O)N(C)C[C@@H]2Oc3c(NS(=O)(=O)c4cn(C)cn4)cccc3C(=O)N([C@@H](C)CO)C[C@@H]2C)cc1	none
COc1cc2c(cc1OC)C1Cc3ccc(OC)c(OC)c3CN1CC2 (centres undefined)	none (no result: S100A4 inh HTS, E-sel inducer, SIRT5 block, FGF22 binding-1)
COc1ccccc1NC(=O)c1ccc(NC(=O)c2ccc(=O)[nH]c2)cc1	FGF22 binding-1 1.9 | FGF22 binding-2 inactive | SYPRO no-protein inactive
Cc1ccc(S(=O)(=O)N(C)C[C@@H]2Oc3ccc(NC(=O)NC4CCCCC4)cc3C(=O)N([C@H](C)CO)C[C@@H]2C)cc1	none
O=C(Nc1ccc(F)c(Cl)c1)C1CCCN(C2=NS(=O)(=O)c3ccccc32)C1 (centres undefined)	FGF22 binding-1 31 | FGF22 binding-2 inactive | SYPRO no-protein inactive
O=C(Nc1cccc(F)c1)N1C[C@@H]2[C@H](c3ccccc31)[C@H](CO)N2C(=O)c1cccnc1	FGF22 binding-1 1.4 | FGF22 binding-2 inactive | SYPRO no-protein inactive
Cc1cccc(C)c1NC(=O)CCCN1C(=O)C(c2ccccc2)Oc2cccnc21 (centres undefined)	none (no result: E-sel inducer)
Nc1n[nH]c(=S)n1/N=C1/C(=O)Nc2ccccc21	FGF22 binding-1 1.8 (no result: miR122 inh, E-sel inducer, SIRT5 block) | FGF22 binding-2 inactive | SYPRO no-protein inactive
O=C(N/N=C/c1ccncc1)c1cc2ccccc2o1	FGF22 binding-1 1.8 (no result: miR122 inh) | FGF22 binding-2 inactive | SYPRO no-protein inactive
C[C@@H]1CN([C@H](C)CO)C(=O)c2cc(C#CC3CCCC3)cnc2O[C@H]1CN(C)S(=O)(=O)c1cccc(F)c1	none
C[C@H]1CN([C@@H](C)CO)S(=O)(=O)c2ccc(-c3ccncc3)cc2O[C@H]1CN(C)C(=O)Nc1ccc(C(F)(F)F)cc1	FGF22 binding-1 2.0 | FGF22 binding-2 inactive | SYPRO no-protein inactive
C=C(C1=CCN(S(=O)(=O)C(C)(C)C)[C@H]1CCO)c1ccccc1	FGF22 binding-1 15.3 (no result: E-sel inducer) | FGF22 binding-2 inactive | SYPRO no-protein inactive
CSCCC(NS(=O)(=O)c1ccc(Cl)c(Cl)c1)C(=O)O (centres undefined)	FGF22 binding-1 1.4 (no result: miR122 inh) | FGF22 binding-2 inactive | SYPRO no-protein inactive
Cc1cc(C(=O)Nc2cccc3ccccc23)n(-c2ccccc2)n1	FGF22 binding-1 3.2 (no result: E-sel inducer) | FGF22 binding-2 inactive | SYPRO no-protein inactive
COc1ccc(NS(=O)(=O)c2cc(N=Nc3c(O)[nH]c(=O)[nH]c3=O)ccc2Cl)cc1	FGF22 binding-1 1.4 | FGF22 binding-2 inactive | SYPRO no-protein inactive
O=C(Nc1ccc(F)cc1)N[C@@H]1CC[C@H](CCn2cc(-c3ccccc3F)nn2)O[C@H]1CO	FGF22 binding-1 2.9 (no result: miR122 inh) | FGF22 binding-2 inactive | SYPRO no-protein inactive
O=C(Nc1ccccc1)N1C[C@H]2[C@@H](c3ccccc31)[C@@H](CO)N2C(=O)c1ccncc1	FGF22 binding-1 1.4 | FGF22 binding-2 inactive | SYPRO no-protein inactive
O=C(Nc1ccccc1)N1C[C@@H]2[C@H](c3ccccc31)[C@@H](CO)N2C(=O)c1ccccn1	none

From PubChem
